Measured values pooled from the literature.
Protocols differ between the studies behind these lines.
Target: Casein kinase I isoform gamma-3 (CSNK1G3, Homo sapiens, UniProt Q9Y6M4)

SMILES | observed | technique | tested at | remaining binding
COc1ncc2cc3ccccc3nc2c1C#N | cell-free assay | competition with immobilised ligand | 5 µM | 96%
Cc1cnc(Nc2ccc(C(=O)N3CCC(N4CCCC4)CC3)cc2)nc1-c1cc2ccccc2s1 | binding | competition with immobilised ligand | 1 µM | 100%
C[C@H]1CCN(c2nccc(-c3cnn4ncccc34)n2)C1 | binding |  | 1 µM | 91%
CS(=O)(=O)N1CCCC(NC(=O)[C@H](CCC2CCCCC2)NC(=O)c2ccc(CNc3ncnc4c3nnn4-c3ccccc3)cc2)C1 (some centres unmarked) | cell-free assay | competition with immobilised ligand | 0.1 µM | 100%
FC(F)(F)Oc1cccc(-c2cnc3ccc(-c4ccncc4)nn23)c1 | cell-free assay | competition with immobilised ligand | 5 µM | 84%
CN(C)c1nccc(-c2cnc3ncccn23)n1 | binding |  | 1 µM | 70%
CSc1cccnc1N1CCN(Cc2nc3ccccc3[nH]2)CC1 | cell-free assay | competition with immobilised ligand | 1 µM | 86%
CN(C)c1ncc(F)c(-c2cnn3ncccc23)n1 | binding |  | 1 µM | 100%
O=C(Nc1c[nH]nc1C(=O)NC1CCNCC1)c1cc(F)cc(F)c1 | binding | competition with immobilised ligand | 1 µM | 98%
c1cncc(-c2cccc(Nc3nccc(NC4CCCCC4)n3)c2)c1 | binding | competition with immobilised ligand | 10 µM | 100%
Cc1nc(N2CC[C@@H](O)C2)ncc1-c1cc(C(F)(F)F)cc2[nH]ncc12 | cell-free assay | competition with immobilised ligand | 1 µM | 74%
N[C@H]1CCN(c2nccc(-c3cnn4ncccc34)n2)C1 | binding |  | 1 µM | 100%
O=C(NCc1ncc(C(F)(F)F)cc1Cl)c1ccc2c(c1)C1(CCS(=O)(=O)CC1)[C@H](C1CC1)N2S(=O)(=O)c1ccc(F)cc1 | cell-free assay | competition with immobilised ligand | 1 µM | 100%
COc1ccnn2ncc(-c3ccnc(N(C)C)n3)c12 | binding |  | 1 µM | 97%
N#Cc1ccc(Nc2ccc3[nH]c(=O)[nH]c3c2)c(Cl)c1 | cell-free assay | competition with immobilised ligand | 1 µM | 99%
Cc1cnn2ncc(-c3ccnc(N(C)C)n3)c2c1 | binding |  | 1 µM | 82%
O=C(NCCCN1CCOCC1)c1ccc(Nc2ncc(Cl)c(-c3ccc(Cl)s3)n2)cc1 | binding | competition with immobilised ligand | 1 µM | 100%
O=C(O)[C@H]1[C@H](Cn2nnc3ccccc3c2=O)CC[C@@H]1C(=O)c1ccc(OCCC2CCOCC2)cc1 | cell-free assay | competition with immobilised ligand | 1 µM | 100%
O=C(c1ccc(Nc2ncc(Cl)c(-c3cc4ccccc4s3)n2)cc1)N1CCC(N2CCCC2)CC1 | binding | competition with immobilised ligand | 1 µM | 100%
COc1cnc(Nc2cccc(S(N)(=O)=O)c2)nc1N1CCN(c2ccccc2)CC1 | binding | competition with immobilised ligand | 1 µM | 100%
